According to ChEMBL document CHEMBL4613262, “Revisiting Aldehyde Oxidase Mediated Metabolism in Drug-like Molecules: An Improved Computational Model” (J Med Chem, 2020):

Columns and labels:
Aldehyde oxidase [1] = molecular target: T1, Aldehyde oxidase (Homo sapiens, UniProt Q06278); assay: Substrate activity at aldehyde oxidase in human liver cytosol assessed as mono-oxide metabolite formation at 10 uM measured after 3 hrs in presence of AOX inhibitor hydralazine by UPLC/Q-TOF MS analysis; format: ADME, subcellular
T1 sequence (Q06278 whole entry): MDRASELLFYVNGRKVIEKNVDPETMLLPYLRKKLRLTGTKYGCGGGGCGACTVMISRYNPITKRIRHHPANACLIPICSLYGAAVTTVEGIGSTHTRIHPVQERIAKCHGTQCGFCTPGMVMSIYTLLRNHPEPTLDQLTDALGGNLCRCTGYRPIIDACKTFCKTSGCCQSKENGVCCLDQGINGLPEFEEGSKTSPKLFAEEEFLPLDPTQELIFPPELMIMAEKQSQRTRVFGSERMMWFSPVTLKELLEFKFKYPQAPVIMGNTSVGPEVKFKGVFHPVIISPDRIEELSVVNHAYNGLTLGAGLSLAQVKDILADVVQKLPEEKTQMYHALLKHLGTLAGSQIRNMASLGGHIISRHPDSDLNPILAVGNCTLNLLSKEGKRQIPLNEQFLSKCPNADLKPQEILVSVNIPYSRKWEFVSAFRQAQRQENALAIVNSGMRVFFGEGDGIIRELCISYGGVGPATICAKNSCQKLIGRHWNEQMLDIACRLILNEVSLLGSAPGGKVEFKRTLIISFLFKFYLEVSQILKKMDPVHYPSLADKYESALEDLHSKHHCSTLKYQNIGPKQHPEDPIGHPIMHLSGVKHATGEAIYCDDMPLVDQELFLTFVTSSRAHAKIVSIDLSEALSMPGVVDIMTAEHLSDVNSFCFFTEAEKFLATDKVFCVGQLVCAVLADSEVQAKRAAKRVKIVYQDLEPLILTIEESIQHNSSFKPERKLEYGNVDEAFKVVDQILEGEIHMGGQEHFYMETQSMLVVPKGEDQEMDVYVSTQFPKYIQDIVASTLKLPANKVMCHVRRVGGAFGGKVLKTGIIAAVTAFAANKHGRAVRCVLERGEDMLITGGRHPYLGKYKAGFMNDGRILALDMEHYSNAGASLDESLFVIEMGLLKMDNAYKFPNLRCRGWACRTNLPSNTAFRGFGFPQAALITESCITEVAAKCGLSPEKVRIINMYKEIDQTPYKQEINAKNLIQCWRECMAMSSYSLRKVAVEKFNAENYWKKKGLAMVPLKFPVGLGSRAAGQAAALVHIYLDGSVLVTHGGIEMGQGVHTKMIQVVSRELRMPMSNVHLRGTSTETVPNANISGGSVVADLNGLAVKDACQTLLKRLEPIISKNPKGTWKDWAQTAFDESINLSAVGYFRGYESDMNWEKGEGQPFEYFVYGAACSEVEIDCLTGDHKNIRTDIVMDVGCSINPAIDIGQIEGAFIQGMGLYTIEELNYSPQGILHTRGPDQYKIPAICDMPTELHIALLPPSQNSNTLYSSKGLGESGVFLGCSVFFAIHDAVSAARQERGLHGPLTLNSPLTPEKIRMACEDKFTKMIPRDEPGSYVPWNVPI
How it was run: (§1)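 Human liver cytosol (2 mg/mL final protein) in 100 mM potassium phosphate pH 7.4 with 2 mM MgCl2, 10 μM test compound, 100 μM inhibitor, DMSO 1.1% final. Pre-incubated 3 min at 37°C, started by adding compound, run 3 h at 37°C, stopped with ice-cold acetonitrile. Supernatant analysed by UPLC/Q-TOF MS (positive ESI) for oxidative metabolite peak area. Inhibition ratio taken against no-inhibitor controls; triplicate.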

Aldehyde oxidase [2] = molecular target: T1, Aldehyde oxidase; assay: Substrate activity at aldehyde oxidase in human liver cytosol assessed as mono-oxide metabolite formation at 10 uM measured after 3 hrs in presence of AOX inhibitor raloxifene by UPLC/Q-TOF MS analysis; format: ADME, subcellular; how it was run: as §1

| SMILES | Drug metabolism (Aldehyde oxidase [1]) | Drug metabolism (Aldehyde oxidase [2]) |
| --- | --- | --- |
| O=C(c1cncc(Br)c1)N1CCC(N2CCCC2)CC1 | Metabolite_Notdetected | Metabolite_Notdetected |
| O=C(NCC(=O)N1CCCC1)Nc1ccc2cnccc2c1 | Metabolite_Notdetected | Metabolite_Notdetected |
| Cl.Cl.Fc1cc(-c2cccc3ncc(-c4cnn(C5CCNCC5)c4)nc23)cc(F)c1CN1CCOCC1 | Metabolite_Notdetected | Metabolite_Notdetected |

Second part, the molecule after the results:

| Drug metabolism (Aldehyde oxidase [1]) | Drug metabolism (Aldehyde oxidase [2]) | SMILES |
| --- | --- | --- |
| Metabolite_Notdetected | Metabolite_Notdetected | Cl.O=C(Nc1ccccc1-c1cn2c(CN3CCNCC3)csc2n1)c1cnc2ccccc2n1 |
| Metabolite_Notdetected | Metabolite_Notdetected | Cc1cc(Nc2ccc(NC(=O)c3ccc(Nc4ccnc5ccccc45)cc3)cc2)nc(N)n1 |
| Metabolite_Notdetected | Metabolite_Notdetected | N#C/C(=C\c1ccc(-c2cc(Cl)ccc2Cl)o1)C(=O)Nc1cccc2ncccc12 |
